From ChEMBL document CHEMBL1135939, “Studies on the synthesis and opioid agonistic activities of mitragynine-related indole alkaloids: discovery of opioid agonists structurally different from other opioid ligands” (J Med Chem, 2002)
Calls of active or inactive are those of the source. The calls are words filed in the database; no cut-off is given here.

What was measured:
Cavia porcellus [1] = organism: Cavia porcellus; test: % maximum inhibition is elicited when the response reaches plateau, calculated regarding electrically induced contraction in guinea pig ileum as 100% (P < 0.001); type: functional
Outline: (§1)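 Ileum from male Dunkin-Hartley guinea pigs (300–400 g) in bath at 37 °C bubbled with 95% O2/5% CO2. Tissue suitability checked with acetylcholine 3 μM. Transmural stimulation at 0.2 Hz, 0.3 ms, supramaximal voltage, isotonic recording. Cumulative concentration–response curves over 100 pM–30 μM. Twitch height measured before and after drug. Mean ± SEM from five to six animals.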

Cavia porcellus [2] = organism: Cavia porcellus; test: Relative potency expressed as the percentage of the pD2 value against that of morphine; type: functional
Cavia porcellus [3] = organism: Cavia porcellus; test: activity evaluated by its ability to inhibit the electrically induced twitch contraction in guinea pig ileum, which is reversed by naloxone (300 nM); type: functional; outline: as §1
Cavia porcellus [4] = organism: Cavia porcellus; test: Relative inhibitory activity expressed as the percentage of the maximum inhibition by the compound against that of morphine; type: functional
Cavia porcellus [5] = organism: Cavia porcellus; test: Relative potency expressed as the percentage of the pD2 value against that of morphine; non specific; type: functional
Cavia porcellus [6] = organism: Cavia porcellus; test: activity evaluated by its ability to inhibit the electrically induced twitch contraction in guinea pig ileum, which is reversed by naloxone (300 nM); non specific; type: functional; outline: as §1
Cavia porcellus [7] = organism: Cavia porcellus; test: % maximum inhibition is elicited when the response reaches plateau, calculated regarding electrically induced contraction in guinea pig ileum as 100%; non specific; type: functional; outline: as §1
Cavia porcellus [8] = organism: Cavia porcellus; test: Relative inhibitory activity expressed as the percentage of the maximum inhibition by the compound against that of morphine; non specific; type: functional
Cavia porcellus [9] = organism: Cavia porcellus; test: % maximum inhibition is elicited when the response reaches plateau, calculated regarding electrically induced contraction in guinea pig ileum as 100%; type: functional; outline: as §1
Cavia porcellus [10] = organism: Cavia porcellus; test: activity evaluated by its ability to inhibit the electrically induced twitch contraction in guinea pig ileum, which is reversed by naloxone (300 nM)(P < 0.001); type: functional; outline: as §1
[11] = target: Mu-type opioid receptor (Cavia porcellus) (UniProt P97266); test: Relative affinity evaluated for Opioid receptor mu 1
Outline: (§2)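 From displacement Ki values in guinea pig brain membranes for μ ([3H]DAMGO), δ ([3H]DPDPE) and κ ([3H]U-69593) sites. Ka = 1/Ki. Relative affinity (%) = Ka for the subtype / (Kaμ + Kaδ + Kaκ).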

Mu-type opioid receptor = Mu-type opioid receptor (Cavia porcellus, UniProt P97266); test: Binding affinity using guinea pig brain membrane preparations, towards Opioid receptor mu 1 using [3H]- DAMGO as radioligand
Outline: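 Guinea pig whole-brain (minus cerebellum) membranes in 50 mM Tris-HCl pH 7.4 with 1 nM radioligand. [3H]DPDPE incubated 2 h and [3H]DAMGO 1.5 h, both at 25 °C. Nonspecific binding defined with 1 μM naltrindole (DPDPE) or 1 μM DAMGO (DAMGO). GF/B filtration, scintillation counting. 6–9 inhibitor concentrations; Ki by Cheng–Prusoff, given as pKi. 3–5 curves, each in triplicate.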

[12] = tested on: Delta-type opioid receptor; test: Relative affinity evaluated for Opioid receptor delta 1; conditions: Cavia porcellus; outline: as §2
[13] = target: Kappa-type opioid receptor (Cavia porcellus, UniProt P41144); test: Binding affinity using guinea pig brain membrane preparations, towards Opioid receptor kappa 1 using [3H]- U-69,593 as radioligand
Cavia porcellus [14] = organism: Cavia porcellus; test: activity evaluated by its ability to inhibit the electrically induced twitch contraction in guinea pig ileum, which is reversed by naloxone (300 nM)(P < 0.01); type: functional; outline: as §1
Cavia porcellus [15] = organism: Cavia porcellus; test: activity evaluated by its ability to inhibit the electrically induced twitch contraction in guinea pig ileum, which is reversed by naloxone (300 nM) (P < 0.001); type: functional; outline: as §1
Cavia porcellus [16] = organism: Cavia porcellus; test: Effect of Corynantheidine (1 uM) on twitch contraction inhibited by morphine (1 uM) in guinea pig (P<0.05); type: functional
Cavia porcellus [17] = organism: Cavia porcellus; test: Effect of Corynantheidine (10 uM) on twitch contraction inhibited by Atropine (0.1 uM) in guinea pig; type: functional
Cavia porcellus [18] = organism: Cavia porcellus; test: Effect of Corynantheidine (10 uM) on twitch contraction inhibited by Verapamil (3 uM) in guinea pig; type: functional
Cavia porcellus [19] = organism: Cavia porcellus; test: Effect of Corynantheidine (10 uM) on twitch contraction inhibited by morphine (1 uM) in guinea pig (P<0.001); type: functional
Cavia porcellus [20] = organism: Cavia porcellus; test: Effect of Corynantheidine (1 uM) on twitch contraction inhibited by Atropine (0.1 uM) in guinea pig; type: functional
Cavia porcellus [21] = organism: Cavia porcellus; test: Effect of Corynantheidine (1 uM) on twitch contraction inhibited by Verapamil (3 uM) in guinea pig; type: functional
Cavia porcellus [22] = organism: Cavia porcellus; test: % maximum inhibition is elicited when the response reaches plateau, calculated regarding electrically induced contraction in guinea pig ileum as 100% (P<0.001); type: functional; outline: as §1
Cavia porcellus [23] = organism: Cavia porcellus; test: % maximum inhibition is elicited when the response reaches plateau, calculated regarding electrically induced contraction in guinea pig ileum as 100%(P < 0.001); type: functional; outline: as §1
Cavia porcellus [24] = organism: Cavia porcellus; test: % maximum inhibition is elicited when the response reaches plateau, calculated regarding electrically induced contraction in guinea pig ileum as 100%(P < 0.01); type: functional; outline: as §1
Cavia porcellus [25] = organism: Cavia porcellus; test: % inhibition of twitch contraction in electrically stimulated guinea pig ileum preparation; type: functional; outline: as §1
Cavia porcellus [26] = organism: Cavia porcellus; test: % inhibition of twitch contraction at 3 uM in electrically stimulated guinea pig ileum preparation by; type: functional; outline: as §1
Cavia porcellus [27] = organism: Cavia porcellus; test: % maximum inhibition is elicited when the response reaches plateau, calculated regarding electrically induced contraction in guinea pig ileum as 100%; no effect; type: functional; outline: as §1
Cavia porcellus [28] = organism: Cavia porcellus; test: Relative inhibitory activity expressed as the percentage of the maximum inhibition by the compound against that of morphine; no effect; type: functional
Cavia porcellus [29] = organism: Cavia porcellus; test: activity evaluated by its ability to inhibit the electrically induced twitch contraction in guinea pig ileum, which is reversed by naloxone (300 nM); no effect; type: functional; outline: as §1
Cavia porcellus [30] = organism: Cavia porcellus; test: Relative potency expressed as the percentage of the pD2 value against that of morphine; no effect; type: functional
Cavia porcellus [31] = organism: Cavia porcellus; test: % inhibition of twitch contraction at 0.1 uM in electrically stimulated guinea pig ileum preparation; type: functional; outline: as §1

Mu-type opioid receptor, sequence (P97266 whole entry): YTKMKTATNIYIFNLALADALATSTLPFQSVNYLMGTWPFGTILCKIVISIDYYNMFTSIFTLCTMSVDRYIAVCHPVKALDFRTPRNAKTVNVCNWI
Mu-type opioid receptor (Cavia porcellus), sequence (P97266 whole entry): as above
Kappa-type opioid receptor, sequence (P41144 whole entry): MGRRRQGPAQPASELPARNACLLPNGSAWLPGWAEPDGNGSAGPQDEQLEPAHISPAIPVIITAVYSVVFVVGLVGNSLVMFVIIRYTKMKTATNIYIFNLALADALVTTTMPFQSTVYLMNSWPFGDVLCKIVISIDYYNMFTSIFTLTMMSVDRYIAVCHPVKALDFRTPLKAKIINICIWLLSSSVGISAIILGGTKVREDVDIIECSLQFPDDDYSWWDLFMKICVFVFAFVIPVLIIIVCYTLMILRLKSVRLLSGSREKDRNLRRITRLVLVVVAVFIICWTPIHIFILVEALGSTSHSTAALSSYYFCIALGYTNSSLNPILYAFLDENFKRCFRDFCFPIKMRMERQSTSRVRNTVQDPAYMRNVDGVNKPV

CC[C@@H]1CN2CCc3c([nH]c4cccc(OC(C)=O)c34)[C@@H]2C[C@@H]1/C(=C\OC)C(=O)OC
Inhibition (Cavia porcellus [1]): 33.2%
Relative potency (Cavia porcellus [2]): 2%
pD2 (Cavia porcellus [3]): 5.39
Inhibition (Cavia porcellus [4]): 38%

CCOc1cccc2[nH]c3c(c12)CCN1C[C@@H](CC)[C@@H](/C(=C\OC)C(=O)OC)C[C@@H]31
NS (Cavia porcellus [5]): non specific
NS (Cavia porcellus [6]): non specific
NS (Cavia porcellus [7]): non specific
NS (Cavia porcellus [8]): non specific

CC[C@@H]1CN2CCc3c([nH]c4cccc(OC(C)C)c34)[C@@H]2C[C@@H]1/C(=C\OC)C(=O)OC
NS (Cavia porcellus [5]): non specific
NS (Cavia porcellus [6]): non specific
NS (Cavia porcellus [7]): non specific
NS (Cavia porcellus [8]): non specific

CC[C@@H]1CN2CC3=C(O)C4C(OC)=CC=CC4N=C3[C@@H]2C[C@@H]1/C(=C\OC)C(=O)OC (stereo partly specified)
Inhibition (Cavia porcellus [9]): 74.1%
Relative potency (Cavia porcellus [2]): 34%
pD2 (Cavia porcellus [10]): 6.7
Inhibition (Cavia porcellus [4]): 85%

CC[C@@H]1CN2CCc3c([nH]c4cccc(OC)c34)[C@@H]2C[C@@H]1/C(=C\OC)C(=O)OC
Relative affinity [11]: 88.7%
Ki (Mu-type opioid receptor): 7.24 nM
Relative affinity [12]: 10.7%
Ki [13]: 1100 nM
Inhibition (Cavia porcellus [9]): 83.1%
Relative potency (Cavia porcellus [2]): 26%
pD2 (Cavia porcellus [14]): 6.59
Inhibition (Cavia porcellus [4]): 95%

CC[C@@H]1CN2CC[C@@]3(O)C(=Nc4cccc(OC)c43)[C@@H]2C[C@@H]1/C(=C\OC)C(=O)OC
Relative affinity [11]: 83.3%
Ki (Mu-type opioid receptor): 13.5 nM
Relative affinity [12]: 6.6%
Ki [13]: 123 nM
Inhibition (Cavia porcellus [9]): 86.3%
Relative potency (Cavia porcellus [2]): 1071%
pD2 (Cavia porcellus [15]): 8.2
Inhibition (Cavia porcellus [4]): 99%

CC[C@@H]1CN2CCc3c([nH]c4ccccc34)[C@@H]2C[C@@H]1/C(=C\OC)C(=O)OC [CORYNANRHEIDINE]
Relative affinity [11]: 95.8%
Ki (Mu-type opioid receptor): 72.4 nM
Relative affinity [12]: 1%
Ki [13]: 2570 nM
Contraction (Cavia porcellus [16]): 43%
Contraction (Cavia porcellus [17]): 6.3%
Contraction (Cavia porcellus [18]): 13.2%
Contraction (Cavia porcellus [19]): 109.2%
Contraction (Cavia porcellus [20]): 5.7%
Contraction (Cavia porcellus [21]): 7%
Inhibition (Cavia porcellus [22]): -18.1%
Inhibition (Cavia porcellus [4]): -21%

CC[C@@H]1CN2CCc3c([nH]c4cccc(OC)c34)[C@H]2C[C@@H]1/C(=C/OC)C(=O)OC
Inhibition (Cavia porcellus [9]): 85.9%
Relative potency (Cavia porcellus [2]): 2%
pD2 (Cavia porcellus [10]): 5.4
Inhibition (Cavia porcellus [4]): 101%

CCO[C@]12CCN3C[C@@H](CC)[C@@H](/C(=C\OC)C(=O)OC)C[C@H]3C1=Nc1cccc(OC)c12
Relative potency (Cavia porcellus [2]): 1%
pD2 (Cavia porcellus [10]): 5.29
Inhibition (Cavia porcellus [23]): 22.9%
Inhibition (Cavia porcellus [4]): 26%

CC[C@@H]1CN2CC[C@]3(Nc4cccc(OC)c4C3=O)[C@@H]2C[C@@H]1/C(=C\OC)C(=O)OC
Relative affinity [11]: 97.1%
Ki (Mu-type opioid receptor): 0.0871 nM
Relative affinity [12]: 2.8%
Ki [13]: 79.4 nM
Inhibition (Cavia porcellus [9]): 83.5%
Relative potency (Cavia porcellus [2]): 3467%
pD2 (Cavia porcellus [15]): 8.71
Inhibition (Cavia porcellus [4]): 96%

CC[C@@H]1CN2CC[C@@]3(OC)C(=Nc4cccc(OC)c43)[C@@H]2C[C@@H]1/C(=C\OC)C(=O)OC
Relative potency (Cavia porcellus [2]): 19%
pD2 (Cavia porcellus [10]): 6.45
Inhibition (Cavia porcellus [24]): 60.9%
Inhibition (Cavia porcellus [4]): 70%

CC[C@@H]1C[N+]2([O-])CCc3c([nH]c4cccc(OC)c34)[C@@H]2C[C@@H]1/C(=C\OC)C(=O)OC (stereo partly specified)
Inhibition (Cavia porcellus [9]): -123.5%

CN1CC[C@]23c4c5ccc(O)c4O[C@H]2[C@@H](O)C=C[C@H]3[C@H]1C5 [MORPHINE]
Inhibition (Cavia porcellus [9]): 87.2%
Contraction (Cavia porcellus [25]): 27.4%
Inhibition (Cavia porcellus [4]): 100%

CC[C@@H]1CN2CC[C@@]3(OC(C)=O)C(=Nc4cccc(OC)c43)[C@@H]2C[C@@H]1/C(=C\OC)C(=O)OC
Inhibition (Cavia porcellus [1]): 13.4%
Relative potency (Cavia porcellus [2]): 21%
pD2 (Cavia porcellus [14]): 6.5
Inhibition (Cavia porcellus [4]): 15%

CC[C@@H]1CN2CCc3c([nH]c4cccc(O)c34)[C@@H]2C[C@@H]1/C(=C\OC)C(=O)OC
Relative affinity [11]: 99.6%
Ki (Mu-type opioid receptor): 12 nM
Relative affinity [12]: < 0.1%
Ki [13]: 2950 nM
Inhibition (Cavia porcellus [1]): 49.4%
Relative potency (Cavia porcellus [2]): 41%
pD2 (Cavia porcellus [3]): 6.78
Inhibition (Cavia porcellus [4]): 57%

COc1ccc(CCN(C)CCCC(C#N)(c2ccc(OC)c(OC)c2)C(C)C)cc1OC (stereo unspecified)
Contraction (Cavia porcellus [26]): 6.8%

CC[C@@H]1CN2CCc3c([nH]c4cccc(OCOC)c34)[C@@H]2C[C@@H]1/C(=C\OC)C(=O)OC
NE (Cavia porcellus [27]): inactive
NE (Cavia porcellus [28]): inactive
NE (Cavia porcellus [29]): inactive
NE (Cavia porcellus [30]): inactive

CN1[C@@H]2CC[C@H]1C[C@@H](OC(=O)C(CO)c1ccccc1)C2 (stereo partly specified) [ATROPINE]
Contraction (Cavia porcellus [31]): 3.9%
